Source: ChEMBL document CHEMBL3593157, “Discovery of a 1-isopropyltetrahydroisoquinoline derivative as an orally active N-type calcium channel blocker for neuropathic pain” (Bioorg Med Chem, 2015)

Experiments:
[1] = Inhibition of N-type calcium channel in human IMR-32 cells by FLIPR assay; assay type: cell-based
In short: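 Fluorometric imaging plate reader calcium assay in IMR-32 human neuroblastoma cells. Nitrendipine present to block endogenous L-type calcium channels. IC50 determined in duplicate in one experiment.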

Cytochrome P450 2D6 = Cytochrome P450 2D6 (Homo sapiens, UniProt P10635); assay: Inhibition of CYP2D6 in human liver microsomes using dextromethorphan as substrate preincubated for 30 mins before substrate addition measured after 20 mins by LC-MS/MS analysis
[2] = Intrinsic clearance in human liver microsomes at 0.2 uM measured up to 45 mins by LC-MS/MS analysis; assay type: ADME; conditions: read-out: CLH
In short: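 Human liver microsomes (0.2 mg protein/mL) in 100 mM Na+–K+ phosphate buffer pH 7.4 with 1 mM NADPH and 0.1 mM EDTA, preincubated 5 min at 37 °C. Compound at 0.2 µM final, sampled at 0, 15, 30 and 45 min. Residual compound measured by LC–MS/MS. CLint = disappearance rate constant / microsomal protein, from a least-squares linear fit.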

Cytochrome P450 2C9 = Cytochrome P450 2C9 (Homo sapiens, UniProt P11712); assay: Inhibition of recombinant human CYP2C9 using 7-methoxy-4-trifluoromethylcoumarin as substrate after 45 mins by fluorescence-based assay; assay type: ADME
[3] = Aqueous solubility of the compound in Japanese Pharmacopoeia 2nd fluid at pH 6.8; assay type: physicochemical
In short: (§1)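 Solubility measured in Japanese Pharmacopoeia 1st fluid for the dissolution test (pH 1.2) and 2nd fluid (pH 6.8).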

[4] = Aqueous solubility of the compound in Japanese Pharmacopoeia 1st fluid at pH 1.2; assay type: physicochemical; in short: as §1
[5] = biological target: Voltage-gated inwardly rectifying potassium channel KCNH2 (Homo sapiens, UniProt Q12809); assay: Inhibition of human ERG expressed in CHO cells after 10 mins by Rb efflux assay; assay type: cell-based
[6] = Lipophilicity, log D of the compound at pH 7.4; assay type: physicochemical
In short: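 cLogD at pH 7.4 calculated with ACD/PhysChem Batch rather than measured.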

Mus musculus [7] = assay: Toxicity in intrathecally dosed ddY mouse at 10 to 100 […] measured up to 25 mins; assay type: organism-based; conditions: in vivo, icv_or_intrathecal
Rattus norvegicus [8] = assay: Neurotoxicity in Sprague-Dawley rat assessed as effect on motor coordination by measuring time spent on rod at 30 mg/kg, po by rotarod test; assay type: toxicity, organism-based; conditions: in vivo
In short: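 Motor coordination in Sprague-Dawley rats after oral dosing, assessed by an accelerating rotarod test.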

Mus musculus [9] = assay: Antinociceptive activity in intrathecally dosed ddY mouse assessed as reduction of formalin-induced paw lifting/licking behavior administered 15 mins before formalin challenge measured up to 10 mins; assay type: functional
In short: (§2)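 Male ddY mice given an intrathecal bolus. After 15 min, 2% formalin (20 µL) injected subcutaneously into the plantar hindpaw. Total lifting/licking time recorded for 0–10 min (first phase) and 15–25 min (second phase). Mean of n = 6 against vehicle, Dunnett's test. ED50 in nmol/body.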

Mus musculus [10] = assay: Antinociceptive activity in intrathecally dosed ddY mouse assessed as reduction of formalin-induced paw lifting/licking behavior administered 15 mins before formalin challenge measured after 15 to 25 mins; assay type: functional; in short: as §2
Mus musculus [11] = assay: Antinociceptive activity in ddY mouse assessed as inhibition of formalin-induced paw lifting/licking behavior at 100 mg/kg, po administered 15 mins before formalin challenge measured up to 15 to 25 mins; assay type: functional
In short: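 Male ddY mice dosed orally at 100 mg/kg. 2% formalin (20 µL) injected subcutaneously into the plantar hindpaw. Lifting/licking time in the second phase (15–25 min) expressed as % inhibition.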

Rattus norvegicus [12] = assay: Analgesic activity in po dosed Sprague-Dawley rat L5/L6 spinal nerve ligation model assessed as reduction of mechanical allodynia; assay type: functional, organism-based
In short: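 Male Sprague-Dawley rats with L5/L6 spinal nerve ligation (Chung method). Compound given orally at 1 to 10 mg/kg. Hindpaw withdrawal threshold to mechanical stimuli measured on the operated and non-operated sides against vehicle groups, n = 8. ED50 derived from the dose-response. Dunnett's test against the operated-side vehicle group.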

Cytochrome P450 2D6, sequence (P10635 whole entry): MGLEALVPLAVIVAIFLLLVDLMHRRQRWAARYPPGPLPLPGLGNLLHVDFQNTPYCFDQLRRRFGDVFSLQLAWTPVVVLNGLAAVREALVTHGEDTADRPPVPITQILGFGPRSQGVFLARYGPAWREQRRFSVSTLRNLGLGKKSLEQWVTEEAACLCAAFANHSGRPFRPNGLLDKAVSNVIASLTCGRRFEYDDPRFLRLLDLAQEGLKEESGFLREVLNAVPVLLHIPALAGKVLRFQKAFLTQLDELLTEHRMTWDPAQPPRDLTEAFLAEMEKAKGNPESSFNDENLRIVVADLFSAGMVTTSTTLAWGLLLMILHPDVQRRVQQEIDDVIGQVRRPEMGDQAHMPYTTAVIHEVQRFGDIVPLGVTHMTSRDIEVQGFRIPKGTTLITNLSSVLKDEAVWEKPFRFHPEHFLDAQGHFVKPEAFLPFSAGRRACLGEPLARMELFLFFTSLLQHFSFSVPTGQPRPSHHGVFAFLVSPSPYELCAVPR
Cytochrome P450 2C9, sequence (P11712 whole entry): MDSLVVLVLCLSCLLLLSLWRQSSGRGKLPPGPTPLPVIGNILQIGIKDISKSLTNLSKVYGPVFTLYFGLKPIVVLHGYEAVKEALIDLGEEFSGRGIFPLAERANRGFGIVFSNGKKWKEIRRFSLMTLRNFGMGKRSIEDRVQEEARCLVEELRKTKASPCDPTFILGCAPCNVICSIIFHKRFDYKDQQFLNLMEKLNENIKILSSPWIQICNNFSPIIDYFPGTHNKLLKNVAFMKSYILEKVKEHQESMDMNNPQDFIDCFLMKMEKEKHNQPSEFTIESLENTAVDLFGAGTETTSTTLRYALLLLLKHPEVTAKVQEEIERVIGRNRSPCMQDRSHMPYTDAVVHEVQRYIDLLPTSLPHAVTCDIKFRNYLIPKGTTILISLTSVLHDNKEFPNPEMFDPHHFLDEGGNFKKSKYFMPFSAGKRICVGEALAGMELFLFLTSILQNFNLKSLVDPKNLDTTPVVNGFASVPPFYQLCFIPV
Voltage-gated inwardly rectifying potassium channel KCNH2, sequence (Q12809 whole entry): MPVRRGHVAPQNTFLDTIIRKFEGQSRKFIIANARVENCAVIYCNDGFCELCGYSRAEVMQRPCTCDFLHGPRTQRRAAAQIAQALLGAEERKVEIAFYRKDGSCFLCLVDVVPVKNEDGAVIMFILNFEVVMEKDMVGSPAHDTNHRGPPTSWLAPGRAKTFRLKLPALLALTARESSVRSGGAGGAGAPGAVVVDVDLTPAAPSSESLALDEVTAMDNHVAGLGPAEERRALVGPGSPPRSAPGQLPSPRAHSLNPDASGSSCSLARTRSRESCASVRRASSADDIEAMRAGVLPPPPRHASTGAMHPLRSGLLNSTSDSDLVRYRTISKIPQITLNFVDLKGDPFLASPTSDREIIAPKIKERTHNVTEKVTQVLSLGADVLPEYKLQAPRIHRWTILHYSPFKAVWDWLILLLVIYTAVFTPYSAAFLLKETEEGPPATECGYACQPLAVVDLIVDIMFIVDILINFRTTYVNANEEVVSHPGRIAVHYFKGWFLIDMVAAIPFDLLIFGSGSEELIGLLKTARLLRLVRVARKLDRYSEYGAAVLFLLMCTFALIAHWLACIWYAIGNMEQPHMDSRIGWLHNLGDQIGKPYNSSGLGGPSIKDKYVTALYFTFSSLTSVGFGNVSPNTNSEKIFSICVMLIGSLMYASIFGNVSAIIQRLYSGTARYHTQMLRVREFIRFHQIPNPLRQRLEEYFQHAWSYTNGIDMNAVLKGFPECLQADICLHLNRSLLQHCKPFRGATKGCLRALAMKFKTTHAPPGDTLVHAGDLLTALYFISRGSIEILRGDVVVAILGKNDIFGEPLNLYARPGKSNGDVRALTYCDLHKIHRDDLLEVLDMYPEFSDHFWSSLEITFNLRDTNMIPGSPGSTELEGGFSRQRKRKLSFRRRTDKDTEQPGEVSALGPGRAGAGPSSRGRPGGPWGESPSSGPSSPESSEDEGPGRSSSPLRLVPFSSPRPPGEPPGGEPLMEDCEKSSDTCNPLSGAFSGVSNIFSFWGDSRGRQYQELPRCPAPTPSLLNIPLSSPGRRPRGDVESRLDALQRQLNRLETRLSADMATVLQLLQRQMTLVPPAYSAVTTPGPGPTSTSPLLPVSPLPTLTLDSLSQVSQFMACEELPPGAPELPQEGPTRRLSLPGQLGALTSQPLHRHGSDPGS

IC50 [1] | IC50 (Cytochrome P450 2D6) | SMILES | further results
890 nM | 390 nM | CC(C)C1c2ccc(F)cc2CCN1C(=O)CNCC1(O)CCCCC1 (stereo not drawn) | –
2900 nM | – | CC1c2ccccc2CCN1C(=O)CNCC1(O)CCCCC1 (stereo not drawn) | –
730 nM | < 780 nM | CCC(CC)C1c2ccccc2CCN1C(=O)CNCC1(O)CCCCC1 (stereo not drawn) | –
1300 nM | 680 nM | CC(C)C1c2cc(F)ccc2CCN1C(=O)CNCC1(O)CCCCC1 (stereo not drawn) | –
6100 nM | – | CC(C)(O)C1c2ccccc2CCN1C(=O)CNCC1(O)CCCCC1 (stereo not drawn) | –
1300 nM | – | COc1ccc2c(c1)CCN(C(=O)CNCC1(O)CCCCC1)C2C(C)C (stereo not drawn) | –
1600 nM | < 780 nM | Cc1cccc2c1C(C(C)C)N(C(=O)CNCC1(O)CCCCC1)CC2 (stereo not drawn) | –
990 nM | – | O=C(CNCC1(O)CCCCC1)N1CCc2ccccc2C1C1CCCC1 (stereo not drawn) | –
1600 nM | – | COc1ccc2c(c1)C(C(C)C)N(C(=O)CNCC1(O)CCCCC1)CC2 (stereo not drawn) | –
800 nM | < 780 nM | CC(C)(C)C1c2ccccc2CCN1C(=O)CNCC1(O)CCCCC1 (stereo not drawn) | –
4100 nM | – | O=C(CNCC1(O)CCCCC1)N1CCc2ccccc2C1C1CCOCC1 (stereo not drawn) | –
2100 nM | – | COc1ccc2c(c1)CCN(C(=O)CNCC1(O)CCCCC1)[C@H]2C(C)C | CLint scaled at 0.2 µM [2]: 188 mL/min/kg; IC50 (Cytochrome P450 2C9): > 50 µM; solubility [3]: > 100 µg/mL; solubility [4]: > 100 µg/mL; IC50 [5]: > 100 µM
1400 nM | < 780 nM | Cc1ccc2c(c1)C(C(C)C)N(C(=O)CNCC1(O)CCCCC1)CC2 (stereo not drawn) | –
8000 nM | – | O=C(CNCC1(O)CCCCC1)N1CCc2ccccc2C1 | –
1000 nM | < 390 nM | O=C(CNCC1(O)CCCCC1)N1CCc2ccccc2[C@@H]1c1ccccc1 | –
1400 nM | < 780 nM | Cc1cccc2c1CCN(C(=O)CNCC1(O)CCCCC1)C2C(C)C (stereo not drawn) | –
1900 nM | – | COc1ccc2c(c1)CCN(C(=O)CNCC1(O)CCCCC1)[C@@H]2C(C)C | logD [6]: 2.4; CLint scaled at 0.2 µM [2]: 101 mL/min/kg; Activity (Mus musculus [7]): Non-toxic; Activity (Rattus norvegicus [8]): Non-toxic; Activity (Mus musculus [9]): Dose-dependent effect; ED50 (Mus musculus [9]): >100 nmol; IC50 (Cytochrome P450 2C9): > 50 µM; Activity (Mus musculus [10]): Dose-dependent effect; ED50 (Mus musculus [10]): 25.4 nmol; solubility [3]: > 100 µg/mL; solubility [4]: > 100 µg/mL; inhibition in vivo at 100 mg/kg (Mus musculus [11]): 64%; Activity (Rattus norvegicus [12]): Dose-dependent effect; IC50 [5]: > 100 µM
3700 nM | – | COC(C)(C)C1c2ccccc2CCN1C(=O)CNCC1(O)CCCCC1 (stereo not drawn) | –
1400 nM | – | COc1cccc2c1C(C(C)C)N(C(=O)CNCC1(O)CCCCC1)CC2 (stereo not drawn) | –
1100 nM | – | CC(C)C1c2ccccc2CCN1C(=O)CNCC1(O)CCCCC1 (stereo not drawn) | –
1500 nM | – | CC(C)C1c2c(F)cccc2CCN1C(=O)CNCC1(O)CCCCC1 (stereo not drawn) | –
